For data set [1], the system named is Rattus norvegicus. In words: Analgesic activity in Sprague-Dawley rat assessed as reduction in chronic constriction injury induced hyperalgesic neuropathic pain on ligated side at 100 mg/kg/day administered via oral gavage measured upto 8 days relative to vehicle-treated control. The format is functional, organism-based. Put shortly:
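Male Sprague–Dawley rats (200–250 g; n = 10–15 per group) received sciatic nerve constriction with four loose 4.0 chromic gut ligatures spaced 1 mm apart. Testing began 10 days after surgery. Dosing was daily by oral gavage, given 1 h before testing on test days. Hind-paw withdrawal latency to a plantar thermal stimulus (Hargreaves) was read to 0.1 s, with normal response within 15 s. Difference score was nonligated minus ligated latency. Sessions were twice weekly, and groups were compared by t-test versus control.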

Data set [2] concerns the target Glutamate carboxypeptidase 2 (Homo sapiens, UniProt Q04609). In words: Inhibition of recombinant human glutamate carboxypeptidase 2 (44 to 750 residues) overexpressed in Drosophila Schneider S2 cells using [3H]-NAAG/NAAG as substrate preincubated for 15 mins followed by substrate addition measured after 20 mins by liquid scintillation counting method. Put shortly: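 Radioenzymatic assay. rhGCPII (30 ng/mL) preincubated with inhibitor at varying concentrations for 15 min at 37 °C in 20 mM Tris, 150 mM NaCl, pH 8.0. Started with 0.31 μM NAAG plus 15 nM 3H-NAAG and run 20 min. Stopped with phosphate/EDTA/β-mercaptoethanol, pH 7.4. Released glutamate separated by ion exchange and counted by scintillation. IC50 obtained from inhibition curves.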

Data set [3] relates to Plasma. In words: Metabolic stability in mouse plasma at 10 uM measured upto 60 mins by LC-MS/MS analysis. The format is ADME, cell-free. The following applies: 1 h. Put shortly:
(§1)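 Compounds at 10 μM spiked into mouse plasma and shaken at 37 °C. Triplicate aliquots taken at 0 and 60 min and quenched with 2 volumes of ice-cold acetonitrile containing losartan 5 μM as internal standard. Centrifuged and supernatant diluted with water. Parent loss and metabolites identified by LC–ESI-TOF on C18 using a formic acid/acetonitrile gradient and extracted-ion chromatograms.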

Data set [4] has as its system Plasma. In words: Prodrug conversion in CD1 mouse plasma assessed as 4-Carboxy-alpha-[3-(hydroxyamino)-3-oxopropyl]-benzenepropanoic acid formation at 10 mg/kg equiv of 4-Carboxy-alpha-[3-(hydroxyamino)-3-oxopropyl]-benzenepropanoic acid after 30 mins by LC-MS/MS analysis. The following applies: in vivo, 0.5 h. The format is ADME, organism-based. In short, it runs like this:
(§2)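 Male CD-1 mice (25–30 g) given a single oral dose equivalent to 10 mg/kg of parent, in 50 mM HEPES-buffered saline at pH 7.4. Killed by pentobarbital at 30 min and blood taken by cardiac puncture into heparin. Plasma stored at −80 °C, then assayed for parent by LC-MS/MS on C18 with a formic acid/acetonitrile gradient. Mean ± SEM, n = 3.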

The subject of data set [5] is Plasma. As to the kind of experiment: Prodrug conversion in CD1 mouse plasma assessed as 4-Carboxy-alpha-[3-(hydroxyamino)-3-oxopropyl]-benzenepropanoic acid formation at 10 mg/kg equiv of 4-Carboxy-alpha-[3-(hydroxyamino)-3-oxopropyl]-benzenepropanoic acid after 30 mins by LC-MS/MS analysis relative to 4-Carboxy-alpha-[3-(hydroxyamino)-3-oxopropyl]-benzenepropanoic acid alone. The format is ADME, organism-based. The following applies: in vivo, 0.5 h. Put shortly: as §2

Data set [6] relates to Plasma. In words: Prodrug conversion in mouse plasma assessed as 4-Carboxy-alpha-[3-(hydroxyamino)-3-oxopropyl]-benzenepropanoic acid formation at 10 uM measured upto 60 mins by LC-MS/MS analysis. The following applies: 1 h. The format is ADME, cell-free. Put shortly:
as §1

In data set [7] the test system is Rattus norvegicus. In words: Analgesic activity in Sprague-Dawley rat assessed as reduction in chronic constriction injury induced hyperalgesic neuropathic pain on ligated side at 4.6 mg/kg/day administered via oral gavage measured upto 8 days relative to vehicle-treated control. The format is functional, organism-based. Put shortly:
(§3)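 Male Sprague–Dawley rats (200–250 g; n = 10–15 per group) with sciatic nerve loosely ligated (four 4.0 chromic gut ligatures, 1 mm apart). Testing began 10 days post-surgery. Plantar thermal stimulus (Hargreaves) applied to the hind paw, withdrawal latency read to 0.1 s. Dosed daily by oral gavage, and 1 h before each test session. Two sessions per week; compared with vehicle by Student's t-test.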

In data set [8] the test system is Rattus norvegicus. In words: Effect on response latency to thermal stimulus in Sprague-Dawley rat at 4.6 mg/kg administered via oral gavage relative to vehicle-treated control. The following applies: in vivo. The format is organism-based. Put shortly:
as §3

Data set [9] is described as follows: Prodrug conversion in Tris/NaCl buffer assessed as 4-Carboxy-alpha-[3-(hydroxyamino)-3-oxopropyl]-benzenepropanoic acid formation at pH 8. Put shortly: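 Stability tested under the enzyme assay conditions: 30 min in aqueous buffer (20 mM Tris, 150 mM NaCl), pH 8.0.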
Data set [10] has as its system Plasma. As to the kind of experiment: Drug metabolism in mouse plasma assessed as 2-(4-(ethoxycarbonyl)benzyl)-5-(hydroxyamino)-5-oxopentanoic acid formation at 10 uM measured after 60 mins by LC-MS/MS analysis. The format is ADME, cell-free. The following applies: 1 h. Put shortly:
as §1

SMILES strings stand for the structures. Active and inactive are the calls of the source. No cut-off for these calls is given here.

Sequence of Glutamate carboxypeptidase 2 (Q04609 whole entry, the tested form may be a part): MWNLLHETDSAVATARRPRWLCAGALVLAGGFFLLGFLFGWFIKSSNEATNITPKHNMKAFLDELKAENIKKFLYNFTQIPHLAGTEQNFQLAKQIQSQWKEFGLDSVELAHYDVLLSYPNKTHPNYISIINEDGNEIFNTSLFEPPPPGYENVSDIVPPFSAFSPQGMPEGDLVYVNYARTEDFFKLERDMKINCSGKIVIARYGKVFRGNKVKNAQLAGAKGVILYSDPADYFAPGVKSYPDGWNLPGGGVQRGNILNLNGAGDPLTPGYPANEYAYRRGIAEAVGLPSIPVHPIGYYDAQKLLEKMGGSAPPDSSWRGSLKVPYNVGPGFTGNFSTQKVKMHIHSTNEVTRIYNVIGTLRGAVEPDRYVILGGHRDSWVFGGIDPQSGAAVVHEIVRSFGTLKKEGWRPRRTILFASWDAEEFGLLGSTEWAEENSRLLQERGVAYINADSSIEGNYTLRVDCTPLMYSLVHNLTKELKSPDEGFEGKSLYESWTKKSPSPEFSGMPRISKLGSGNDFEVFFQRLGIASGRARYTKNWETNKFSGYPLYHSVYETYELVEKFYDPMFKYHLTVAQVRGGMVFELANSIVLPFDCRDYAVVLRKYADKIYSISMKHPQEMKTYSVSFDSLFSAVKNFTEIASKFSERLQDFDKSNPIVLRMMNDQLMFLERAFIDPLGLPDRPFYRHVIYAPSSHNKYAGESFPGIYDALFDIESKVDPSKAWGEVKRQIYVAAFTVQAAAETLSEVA

As to `NCC1(CC(=O)O)CCCCC1`, the outcome in the data set on Rattus norvegicus [1] was Active.
For `O=C(CCC(Cc1ccc(C(=O)O)cc1)C(=O)O)NO` (centres undefined), in data set [2], the IC50 (usually the concentration at which inhibition is half-maximal) amounted to 0.04 µM. For the same molecule, the Stability result in the data set with Plasma [3] is listed as “Stable”.
`CC(=O)ONC(=O)CCC(Cc1ccc(C(=O)O)cc1)C(=O)O` (centres undefined): in [2], the 50% inhibitory concentration (IC50) is over 5 µM.
`CCOC(=O)c1ccc(CC(CCC(=O)NOCc2ccc(OC(C)=O)cc2)C(=O)OCC)cc1` (centres undefined): the IC50 in data set [2] was over 5 µM. Moreover, the Drug metabolism result in the data set with Plasma [4] was “Metabolite_Notdetected”.
On to `CC(=O)Oc1ccc(CONC(=O)CCC(Cc2ccc(C(=O)O)cc2)C(=O)O)cc1` (centres undefined), for which the “fold change (FC)” value in the data set with Plasma [5] was 5. Further, the IC50 in data set [2] is over 5 µM. For the same molecule, the Drug metabolism result in the data set on Plasma [6] was “Metabolite_Detected”. Besides, the result in the data set with Rattus norvegicus [7] was Active. Moreover, in the data set with Rattus norvegicus [8], the Activity entry is on record as “Non-Toxic”.
For the molecule `Cc1oc(=O)oc1CONC(=O)CCC(Cc1ccc(C(=O)O)cc1)C(=O)O` (centres undefined), in data set [9], the Drug metabolism result was “Metabolite detected”.
As for `CC(=O)Oc1ccc(CONC(=O)CCC(Cc2ccc(C(=O)OCOC(=O)OC(C)C)cc2)C(=O)O)cc1` (centres undefined), the “fold change (FC)” value in the data set with Plasma [5] is 4. For the same molecule, in data set [2], the IC50 was over 5 µM. In addition, the Drug metabolism entry in the data set with Plasma [6] is given as “Metabolite_Detected”.
As for `CCOC(=O)c1ccc(CC(CCC(=O)NOCc2ccc(OC(C)=O)cc2)C(=O)O)cc1` (centres undefined), the IC50 in data set [2] is over 5 µM. Besides, the Drug metabolism entry was “Metabolite_Notdetected” with Plasma [6], “Metabolite_Notdetected” with Plasma [4] and “Metabolite_Detected” in the data set on Plasma [10].

(Values after ChEMBL document CHEMBL4017492, “Discovery of a para-Acetoxy-benzyl Ester Prodrug of a Hydroxamate-Based Glutamate Carboxypeptidase II Inhibitor as Oral Therapy for Neuropathic Pain” (J Med Chem, 2017).)
